Measured values published in ChEMBL document CHEMBL3580575, “Monocarboxylate transporter 1 inhibitors as potential anticancer agents” (ACS Med Chem Lett, 2015).

Columns and labels:
[1] = target: T1, Monocarboxylate transporter 1 (Rattus norvegicus, UniProt P53987); assay: Inhibition of MCT1-mediated lactate transport in rat RBE4 cells incubated for 15 mins by [14C]-lactate uptake assay; type: cell-based
T1 sequence (P53987 whole entry): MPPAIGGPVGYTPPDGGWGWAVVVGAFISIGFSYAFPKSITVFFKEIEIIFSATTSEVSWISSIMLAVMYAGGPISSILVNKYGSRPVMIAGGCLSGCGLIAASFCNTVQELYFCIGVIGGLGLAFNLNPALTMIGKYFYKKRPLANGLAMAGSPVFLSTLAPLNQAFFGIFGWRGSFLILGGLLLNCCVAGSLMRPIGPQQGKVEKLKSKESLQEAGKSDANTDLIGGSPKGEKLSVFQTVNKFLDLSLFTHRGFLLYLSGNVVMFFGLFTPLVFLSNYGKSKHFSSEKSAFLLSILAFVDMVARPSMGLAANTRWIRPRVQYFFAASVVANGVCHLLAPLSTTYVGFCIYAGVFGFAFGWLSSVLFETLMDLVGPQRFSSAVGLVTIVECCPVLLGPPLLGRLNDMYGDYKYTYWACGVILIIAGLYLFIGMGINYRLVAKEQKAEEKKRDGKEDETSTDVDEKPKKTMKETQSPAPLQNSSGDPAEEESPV
Procedure, shortened: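 MCT1 inhibition measured as [14C]-lactate uptake in rat brain endothelial RBE4 cells, which highly express MCT1 (Western blot). IC50 is the test-compound concentration causing 50% transport inhibition.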

Mus musculus [2] = assay: Toxicity in CD1(ICR) mouse assessed as survival at 50 mg/kg, ip qd for 3 weeks; type: organism-based; settings: in vivo, 504 h
Procedure, shortened: (§1)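 In a follow-up systemic toxicity study, healthy ICR mice were dosed at 50 mg/kg either by oral gavage twice daily or ip once daily. Mortality and body weight gain were compared with a control group.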

[3] = Tmax in CD1(ICR) mouse at 100 mg/kg, ig by LC-MS/MS method; type: ADME, organism-based; settings: in vivo, po
Procedure, shortened: (§2)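 Preliminary pharmacokinetics in ICR mice. Sixty mice were split into two groups and given 100 mg/kg, one group intraperitoneally and the other intragastrically.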

Mus musculus [4] = assay: Toxicity in CD1(ICR) mouse assessed as induction of weight gain at 50 mg/kg, po bid for 3 weeks; type: organism-based; settings: in vivo, 504 h; procedure, shortened: as §1
Mus musculus [5] = assay: Toxicity in CD1(ICR) mouse assessed as survival at 6.67 mg/kg, ip bid for 3 weeks; type: organism-based; settings: in vivo, 504 h
Procedure, shortened: (§3)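 Healthy ICR mice were given 6.67 mg/kg ip, twice daily, in 0.1% DMSO in saline for three weeks. Survival and body weight gain were recorded and compared with a control group.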

[6] = Solubility in water; type: physicochemical
Mus musculus [7] = assay: Toxicity in CD1(ICR) mouse assessed as induction of weight gain at 50 mg/kg, ip qd for 3 weeks; type: organism-based; settings: in vivo, 504 h; procedure, shortened: as §1
[8] = Tmax in CD1(ICR) mouse at 100 mg/kg, ip by LC-MS/MS method; type: ADME, organism-based; settings: in vivo; procedure, shortened: as §2
Mus musculus [9] = assay: Toxicity in CD1(ICR) mouse assessed as induction of weight gain at 6.67 mg/kg, ip bid for 3 weeks; type: organism-based; settings: in vivo, 504 h; procedure, shortened: as §3
Mus musculus [10] = assay: Drug elimination in CD1(ICR) mouse at 100 mg/kg, ip by LC-MS/MS method; type: ADME, organism-based; settings: in vivo; procedure, shortened: as §2
Mus musculus [11] = assay: Toxicity in CD1(ICR) mouse assessed as survival at 6.67 mg/kg, ip bid for 3 weeks; settings: in vivo, 504 h
Mus musculus [12] = assay: Toxicity in CD1(ICR) mouse assessed as induction of weight gain at 6.67 mg/kg, ip bid for 3 weeks; settings: in vivo, 504 h
Mus musculus [13] = assay: Toxicity in CD1(ICR) mouse assessed as survival at 50 mg/kg, po bid for 3 weeks; type: organism-based; settings: in vivo, 504 h; procedure, shortened: as §1
Mus musculus [14] = assay: Drug elimination in CD1(ICR) mouse at 100 mg/kg, ig by LC-MS/MS method; type: ADME, organism-based; settings: in vivo, po; procedure, shortened: as §2

Row | Compound | IC50 [1] | also measured
1 | N#C/C(=C\c1ccc([N+](=O)[O-])cc1)C(=O)O | 500 nM | 
2 | CCc1ccc(/C=C(\C#N)C(=O)O)cc1 | 500 nM | 
3 | N#C/C(=C\c1ccc(Cl)cc1)C(=O)O | 500 nM | 
4 | N#C/C(=C\c1ccc(Br)cc1)C(=O)O | 500 nM | 
5 | N#C/C(=C\c1ccc(C#N)cc1)C(=O)O | 500 nM | 
6 | N#C/C(=C\c1ccc2c(c1)OCO2)C(=O)O | 500 nM | 
7 | CC(C)CN(CC(C)C)c1ccc(/C=C(\C#N)C(=O)O)cc1 | 100 nM | 
8 | CCCCCN(CCCCC)c1ccc(/C=C(\C#N)C(=O)O)cc1 | 140 nM | 
9 | CCCCCCN(CCCCCC)c1ccc(/C=C(\C#N)C(=O)O)cc1 | 880 nM | 
10 | C=CCN(CC=C)c1ccc(/C=C(\C#N)C(=O)O)cc1 | 110 nM | 
11 | C#CCN(CC#C)c1ccc(/C=C(\C#N)C(=O)O)cc1 | 400 nM | 
12 | N#C/C(=C\c1ccc(N2CCCC2)cc1)C(=O)O | 70 nM | 
13 | N#C/C(=C\c1ccc(N2CCCCC2)cc1)C(=O)O | 140 nM | 
14 | COc1cc(N(c2ccccc2)c2ccccc2)ccc1/C=C(\C#N)C(=O)[O-].[Na+] | 11 nM | Activity (Mus musculus [2]): Non-toxic; Tmax [3]: 18 min; Activity (Mus musculus [4]): Non-toxic; Activity (Mus musculus [5]): Non-toxic; solubility [6]: 1000 µg/mL; Activity (Mus musculus [7]): Non-toxic; Tmax [8]: 15 min; Activity (Mus musculus [9]): Non-toxic; Drug excretion (Mus musculus [10]): <= 24 hr; Activity (Mus musculus [11]): Non-toxic; Activity (Mus musculus [12]): Non-toxic; Activity (Mus musculus [13]): Non-toxic; Drug excretion (Mus musculus [14]): <= 24 hr
15 | Cc1ccc(/C=C(\C#N)C(=O)O)cc1 | 500 nM | 
16 | CN(C)c1ccc(/C=C(\C#N)C(=O)O)cc1 | 140 nM | 
17 | COc1ccc(/C=C(\C#N)C(=O)O)cc1 | 500 nM | 
18 | N#C/C(=C\c1ccc(F)cc1)C(=O)O | 500 nM | 

Further molecules by falling IC50 [1], results first:

Row | IC50 [1] | Compound | also measured
19 | 70 nM | CCN(CC)c1ccc(/C=C(\C#N)C(=O)O)cc1 | 
20 | 48 nM | COc1cc(N2CCCC2)ccc1/C=C(\C#N)C(=O)[O-].[Na+] | solubility [6]: > 7000 µg/mL
21 | 34 nM | CCCCCN(CCCCC)c1ccc(/C=C(\C#N)C(=O)O)c(OC)c1 | 
22 | 30 nM | CCCCN(CCCC)c1ccc(/C=C(\C#N)C(=O)O)cc1 | 
23 | 30 nM | N#C/C(=C\c1ccc(N(c2ccccc2)c2ccccc2)cc1)C(=O)O | 
24 | 29 nM | C=CCN(CC=C)c1ccc(/C=C(\C#N)C(=O)O)c(OC)c1 | 
25 | 25 nM | COc1cc(N2CCCCC2)ccc1/C=C(\C#N)C(=O)[O-].[Na+] | solubility [6]: > 7000 µg/mL
26 | 12 nM | CCCN(CCC)c1ccc(/C=C(\C#N)C(=O)O)c(OC)c1 | 
27 | 11 nM | COc1cc(N(CC(C)C)CC(C)C)ccc1/C=C(\C#N)C(=O)O | 
28 | 10 nM | CCCN(CCC)c1ccc(/C=C(\C#N)C(=O)O)cc1 | 
